Hits are enriched below; roughly 3.7% of the tested compounds scored in any of these assays.
JMJD2C inh: inhibitors of human GASC-1 (JMJD2C) demethylase; AID 2099; Q9H3R0; GST-JMJD2C(1-420) H3K9me3 demethylation, DELFIA europium; inhibition, % at 2.35 µM; hit rate 0.069% among 330,000;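 active = more than half of a compound's replicate wells show inhibition beyond 50%, single wells judged on their own value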;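 note: signal counts dimethyl H3K9 product captured on neutravidin plate; 0% = median of DMSO wells and 100% = 0.3 times that DMSO median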
Target sequence (Q9H3R0 1-420 limits assumed): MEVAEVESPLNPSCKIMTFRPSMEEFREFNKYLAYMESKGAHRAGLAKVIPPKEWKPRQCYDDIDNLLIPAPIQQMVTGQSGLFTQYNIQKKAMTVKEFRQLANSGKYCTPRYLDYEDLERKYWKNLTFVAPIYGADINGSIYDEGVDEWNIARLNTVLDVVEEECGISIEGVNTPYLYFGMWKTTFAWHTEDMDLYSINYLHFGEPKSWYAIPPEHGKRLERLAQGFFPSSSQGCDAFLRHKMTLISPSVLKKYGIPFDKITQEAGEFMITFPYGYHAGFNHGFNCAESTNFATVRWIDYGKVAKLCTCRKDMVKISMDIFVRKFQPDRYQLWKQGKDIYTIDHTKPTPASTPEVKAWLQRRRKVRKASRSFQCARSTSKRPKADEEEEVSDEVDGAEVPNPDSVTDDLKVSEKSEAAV
SR-BI HDL uptake: inhibitors of mouse SR-BI mediated HDL lipid uptake | inhibition, % at 12.5 µM | ldlA[mSR-BI] CHO cells, DiI-HDL uptake fluorescence, 3 h | hit rate 0.96% among 320,000 | Q61009;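 active = mean replicate inhibition of at least 70% and a set share of replicates each scoring 70 or more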;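 note: 0% = median of neutral control wells and 100% = median of positive control wells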
AHR activator: activators of human aryl hydrocarbon receptor; hit rate 2.5% among 320,000; P35869; activation, % at 5 µM; AHR-responsive luciferase reporter cells, luminescence; in the data active = activation above about 47%;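 note: 0% = vehicle wells and 100% = reference agonist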
GAA850 FXN act: increases GAA850 frataxin promoter reporter activity; HEK293 lucGAA850 FXN promoter luciferase reporter, 24 h; percent of 10 µM SAHA response; activation, % at 6 µM; hit rate 0.56% among 360,000; AID 540364;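 active = activation above the average of all compounds screened plus 3 SD, cutoff fixed separately per campaign, cut at about 7.5% in these data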;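 note: 0% = DMSO wells and 100% = 10 µM SAHA wells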
SR-BI DiI-HDL act: SR-BI HDL lipid transfer activation. hit rate 0.096% among 320,000. activation, % at 12.5 µM. CHO ldlA[mSR-BI] cells, DiI-HDL uptake fluorescence, 3 h; 100 = double the neutral-control signal;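 active = mean replicate activation of at least 60% and every replicate at or above 60%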;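 note: 0% = median plate neutral-control signal and 100% = twice that signal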
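System: LDL receptor-deficient CHO ldlA cells overexpressing murine SR-BI | Timing: 3 h uptake period with compound, 37 °C | Medium: HEPES-buffered (25 mM, pH 7.4) F12 plus 0.5% BSA | Dosing: Single-point compound dose | Signal: Bottom-read fluorescence, 550/595 nm | Read-out: Retained DiI signal reflecting DiI-HDL uptake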
GAA30 counter: activates GAA30 frataxin promoter, counter-screen for GAA850 activators; shares compounds with GAA850 FXN act; HEK293 lucGAA30 FXN promoter luciferase, 24 h; DMSO = 0%, 5 µM ipriflavone = 100%; activation, % at 6 µM; hit rate 66% among 1,900;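 active = mean activation above the mean of solvent-only control wells plus 3 SD, cut at about 22% in these data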;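 note: counterscreen of GAA850 promoter hits where activity marks nonselective or luminescence artifacts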
FXN GAA850 conf: GAA850 FXN promoter activation confirmation | shares compounds with GAA850 FXN act | HEK293 lucGAA850 FXN promoter luciferase reporter, 24 h; 100% = activation by SAHA | activation, % at 6 µM | hit rate 86% among 1,900 | AID 588351;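 active = mean activation above a set limit taken from the primary screen, cut at about 8% in these data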;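 note: 0% = DMSO wells and 100% = 10 µM SAHA wells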
* hit, by the source's call; · = no result given.

SMILES	JMJD2C inh	SR-BI HDL uptake	AHR activator	GAA850 FXN act	SR-BI DiI-HDL act	GAA30 counter	FXN GAA850 conf
COc1cccc(C(=O)Oc2ccccc2/C=C\C(=O)c2cc3ccccc3o2)c1	-18.6	-22.0	·	7.8*	22.0	95.2*	45.3*
O=C(OCC(=O)N1CCCCCC1)c1ccc([N+](=O)[O-])cc1Cl	-2.2	16.7	0.2	1.0	-16.7	·	·
C=CCNc1nc2c(c(=O)n(C)c(=O)n2C)n1Cc1ccc(F)cc1	9.0	4.3	-2.4	10.7*	-4.3	-4.2	0.7
O=c1cc(-c2ccccc2)oc2ccccc12	4.7	-3.5	39.1	5.0	3.5	·	·
O=C1CC(N2CCN(S(=O)(=O)c3ccc([N+](=O)[O-])cc3)CC2)C(=O)N1c1ccccc1F (stereo not given)	-1.0	-16.7	-0.1	-0.3	16.7	·	·
CCN(C[C@H]1N[C@@](C)(C(=O)OC)[C@H]2C(=O)N(Cc3ccccc3)C(=O)[C@@H]12)C(=O)Nc1ccccc1	·	-17.5	2.5	6.6	17.5	·	·
C=C1CCN([C@H](C(=O)Nc2ccc(OC)cc2)C(C)C)S(=O)(=O)c2ccccc21	7.7	-13.5	0.4	9.5*	13.5	15.3	11.7*
O=C(O)CCC(=O)Nc1nc2nccc(-c3ccccc3)n2n1	6.2	·	2.7	1.9	·	·	·
COc1ccccc1C(=O)NCCC(=O)NCCC12CC3CC(CC(C3)C1)C2	-1.7	-17.0	-1.8	8.1*	17.0	20.7	13.9*
COc1cccc(/C=N/Nc2snc(SC)c2C#N)c1O	4.5	29.9	38.6	-2.4	-29.9	·	·
Cc1nc2nc(-c3ccccc3)nn2c(C)c1C	-48.2	·	43.3	7.6*	·	115.2*	40.8*
CCCC(NC(=O)c1ccc(Br)o1)c1nc2ccccc2[nH]1 (stereo not given)	3.5	-9.9	4.2	-3.8	9.9	·	·
Cc1cc(C)cc(NC(=O)CS(=O)(=O)c2cccc3nsnc23)c1	9.2	43.5	44.0	0.8	-43.5	·	·
O=C(Nc1cccc2cccnc12)c1csc(COCCO)n1	·	·	·	1.4	·	·	·
COc1ccc(C2c3ccc4ccccc4c3Oc3ncn(CCN(C)C)c(=N)c32)cc1 (stereo not given)	7.8	2.5	10.1	-1.4	-2.5	·	·
CC[C@@]12C(=O)N(c3cccc(C)c3)C(=O)N1[C@H](c1ccc(Br)cc1)[C@@H]1C(=O)N(C(C)(C)C)C(=O)[C@@H]12	-3.5	-31.8	2.1	16.0*	31.8	23.1*	11.3*
COC(=O)[C@]1(C)N[C@H](CN(C)C(=O)Nc2ccccc2)[C@@H]2C(=O)N(Cc3ccccc3)C(=O)[C@@H]21	32.4	6.0	-0.9	9.4*	-6.0	22.0*	9.8*
CC1CCC(NC(=O)CC(NC(N)=O)c2ccccc2Cl)CC1 (stereo not given)	4.6	-27.4	-0.3	0.5	27.4	·	·
Nc1nc2cc(Cl)c(Br)cc2o1	·	-5.3	·	1.2	5.3	·	·
O=C(Nc1cc2c(cc1Cl)OCCCO2)c1ccccc1	-9.2	51.3	-2.0	8.8*	-51.3	107.0*	41.2*
CCN(C[C@H]1N[C@@](C)(C(=O)OC)[C@H]2C(=O)N(Cc3ccccc3)C(=O)[C@@H]12)C(=O)Nc1ccc(C)cc1	10.4	-11.8	-0.2	15.7*	11.8	27.8*	11.7*
C[N+](C)(C)CCCC(=O)c1ccc2c(c1)OCO2	5.7	12.8	0.4	-1.5	49.4	·	·
Cc1sc2nc3c4ccccc4c(NCc4ccco4)nn3c(=O)c2c1C	·	-1.6	-4.8	10.3*	1.6	104.9*	30.0*
COc1ccc(NC(=O)c2nc[nH]c2C(=O)NCc2ccccc2)cc1	-6.2	-19.1	4.9	1.0	19.1	·	·
Cc1snc(SCC(=O)c2ccc(F)cc2)c1C#N	4.5	26.3	-0.2	8.2*	-26.3	79.5*	27.8*
SMILES	JMJD2C inh	SR-BI HDL uptake	AHR activator	GAA850 FXN act	SR-BI DiI-HDL act	GAA30 counter	FXN GAA850 conf
Cc1ccc(S(=O)(=O)N2CCOC2CNC(=O)C(=O)NCc2cccnc2)cc1 (stereo not given)	4.7	-3.2	-3.8	0.8	3.2	·	·
CC[C@@]1(C(=O)OC)N[C@H](CN(C)C(=O)Nc2ccc(Cl)cc2)[C@@H]2C(=O)N(Cc3ccccc3)C(=O)[C@@H]21	30.5	29.5	0.5	16.8*	-29.5	21.8	10.8*
O=S(=O)(Nc1ccc(N2CCCCC2)cc1)c1cccc2cccnc12	0.4	8.0	-3.9	8.0*	-8.0	19.5	6.7
Cc1ccc(C(=O)NCCc2nnc3ccc(SCC(=O)Nc4cc(C)on4)nn23)cc1	1.7	-3.9	0.1	1.9	3.9	·	·
CC(C)Cn1c(=O)[nH]c(=O)c2c(C(F)(F)F)cc(-c3ccccc3)nc21	-5.8	·	1.8	7.7*	·	-4.1	16.0*
COC(=O)c1sc(NC(=O)COc2ccccc2)nc1C	1.6	-6.1	7.1	4.0	6.1	·	·
CCOc1ccc(-c2cc(N)n(S(=O)(=O)c3cccc4nsnc34)n2)cc1	-3.4	0.7	18.6	0.5	-0.7	·	·
Cn1cccc1/C=N/n1c(-c2ccccc2)n[nH]c1=S	2.0	-8.6	21.6	1.7	8.6	·	·
COc1ccc(-c2nc3ccccc3c(=O)n2O)cc1	0.5	-7.8	6.9	0.3	7.8	·	·
CCCCCc1ccc(-c2nnc(N)s2)cc1	-10.5	12.0	6.5	7.8*	-12.0	78.1*	21.1*
COc1ccc2oc(=O)c(-c3csc(Nc4ccc(O)cc4)n3)cc2c1	0.1	84.0*	-6.6	18.6*	-84.0	79.2*	24.2*
CC(=O)c1cnc2cc(-c3ccc(C)cc3)nn2c1C	0.1	14.3	15.0	11.2*	-14.3	128.2*	41.5*
COc1cccc(CNC(=O)Cn2cc3c(n2)CCCC3)c1	-6.5	0.7	6.7	15.9*	-0.7	22.9*	10.0*
Nc1cc([N+](=O)[O-])cc2oc(-c3ccccc3)cc12	-1.4	70.3*	39.0	8.2*	-70.3	93.5*	32.9*
O=S(=O)(c1cccs1)N1CCN(c2ccccc2F)CC1	9.2	·	-0.3	7.7*	·	12.3	6.9
O=C(O)c1ccccc1NN=C1CCCCC1	11.8	-24.4	18.3	9.0*	24.4	38.0*	7.2
O=C(c1cc(Br)c(Br)s1)N1CCN(c2ccccn2)CC1	-32.5	2.4	-14.6	-0.9	-2.4	·	·
COC(=O)C1=C(C)N(C)C(=O)NC1c1cc(Cl)c(O)c(OC)c1 (stereo not given)	-8.5	-44.3	2.1	7.8*	44.3	9.8	11.8*
Cc1ccc([N+](=O)[O-])cc1-c1ccc(/C=C(\C#N)c2[nH]nc(N)c2C#N)o1	3.1	-13.5	29.2	8.7*	13.5	47.9*	20.4*

Screening results (PubChem)
